Measurements from ChEMBL document CHEMBL1121415, “Inhibition of histamine-induced gastric secretion by flavone-6-carboxylic acids” (1980).
Where “and” joins values, the source holds several entries; their conditions need not be identical. Equal entries are not always repeated.

Legend:
Type in all cases: functional
Rattus norvegicus [1] = experiment: Inhibition of histamine-induced gastric acid secretion in the rat following 80 mg/kg s.c. administration.; conditions: Stomach, sc
Procedure, shortened: (§1)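 Compound was given subcutaneously at 1 mL/kg to 48-h-fasted rats in groups of 10; controls received saline. Pylorus ligation under ether followed 30 min later. Histamine 2.5 mg/kg sc was given at 15-min intervals for 3 h. Gastric juice was titrated with 0.02 N NaOH to pH 7.0 to give total acid output, expressed as % mean inhibition vs controls, with ANOVA.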

Rattus norvegicus [2] = experiment: The compound was tested for its ability to inhibit histamine-induced gastric acid secretion in the rat at a dose of 70 mg/kg, sc; conditions: Stomach, route subcutaneous; procedure, shortened: as §1
Rattus norvegicus [3] = experiment: The compound was tested for its ability to inhibit histamine-induced gastric acid secretion in the rat at a dose of 76 mg/kg, sc; conditions: Stomach, route subcutaneous; procedure, shortened: as §1
Rattus norvegicus [4] = experiment: Gastric juice volume when tested orally in rat ligated stomach preparation at 100 mg/kg peroral dose; conditions: route oral
Procedure, shortened: (§2)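 Orally gavaged rats (1 mL/kg; saline controls; 48-h fast, groups of 10) had pylorus ligation under ether 30 min post-dose. They then received histamine 2.5 mg/kg sc every 15 min for 3 h. At sacrifice, stomach contents were aspirated and the gastric juice volume in mL was recorded. Results are given as mean ± SD.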

Rattus norvegicus [5] = experiment: Determined as […] and at 100 mg/kg peroral dose; conditions: route oral
Procedure, shortened: (§3)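 Rats fasted 48 h with water ad libitum, in groups of 10, were dosed orally by gavage at 1 mL/kg; controls received saline. After 30 min, under ether, the pylorus was ligated. Histamine 2.5 mg/kg sc was given right after surgery and every 15 min for 3 h. Gastric juice was titrated with 0.02 N NaOH to pH 7.0 ± 0.1 as mequiv H+/100 g. Mean % inhibition vs controls was tested by ANOVA.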

Rattus norvegicus [6] = experiment: Determined as […] and at 50 mg/kg peroral dose; conditions: route oral; procedure, shortened: as §3
Rattus norvegicus [7] = experiment: Gastric juice volume when tested orally in rat ligated stomach preparation at 200 mg/kg peroral dose; conditions: route oral; procedure, shortened: as §2
Rattus norvegicus [8] = experiment: Determined as […] and at 200 mg/kg peroral dose; conditions: route oral; procedure, shortened: as §3
Rattus norvegicus [9] = experiment: % inhibition in total acid secretion when tested orally in rat ligated stomach preparation at 200 mg/kg peroral dose; conditions: route oral; procedure, shortened: as §3
Rattus norvegicus [10] = experiment: % inhibition in total acid secretion when tested orally in rat ligated stomach preparation at 100 mg/kg peroral dose; conditions: route oral; procedure, shortened: as §3
Rattus norvegicus [11] = experiment: Gastric juice volume when tested orally in rat ligated stomach preparation at 50 mg/kg peroral dose; conditions: route oral; procedure, shortened: as §2
Rattus norvegicus [12] = experiment: Determined as […] and at 150 mg/kg peroral dose; conditions: route oral; procedure, shortened: as §3
Rattus norvegicus [13] = experiment: Gastric juice volume when tested orally in rat ligated stomach preparation at 150 mg/kg peroral dose; conditions: route oral; procedure, shortened: as §2
Rattus norvegicus [14] = experiment: The compound was tested for its ability to inhibit histamine-induced gastric acid secretion in the rat at a dose of 60 mg/kg, sc; conditions: Stomach, route subcutaneous; procedure, shortened: as §1
Rattus norvegicus [15] = experiment: The compound was tested for its ability to inhibit histamine-induced gastric acid secretion in the rat at a dose of 66 mg/kg, sc; conditions: Stomach, route subcutaneous; procedure, shortened: as §1
Rattus norvegicus [16] = experiment: The compound was tested for its ability to inhibit histamine-induced gastric acid secretion in the rat at a dose of 90 mg/kg, sc; conditions: Stomach, route subcutaneous; procedure, shortened: as §1
Rattus norvegicus [17] = experiment: % inhibition in total acid secretion when tested orally in rat ligated stomach preparation at 75 mg/kg peroral dose; conditions: route oral; procedure, shortened: as §3
Rattus norvegicus [18] = experiment: Determined as […] and at 75 mg/kg peroral dose; conditions: route oral; procedure, shortened: as §3
Rattus norvegicus [19] = experiment: % inhibition in total acid secretion when tested orally in rat ligated stomach preparation at 150 mg/kg peroral dose; conditions: route oral; procedure, shortened: as §3
Rattus norvegicus [20] = experiment: Gastric juice volume when tested orally in rat ligated stomach preparation at 75 mg/kg peroral dose; conditions: route oral; procedure, shortened: as §2

Structure (SMILES): COc1ccc(-c2oc3ccc(C(=O)O)cc3c(=O)c2OC)cc1
- inhibition in vivo at 80 mg/kg (Rattus norvegicus [1]): 22%

Structure (SMILES): CS(=O)(=O)c1ccc(-c2cc(=O)c3cc(C(=O)O)ccc3o2)cc1
- inhibition in vivo at 70 mg/kg (Rattus norvegicus [2]): 41%

Structure (SMILES): CC(C)c1ccc(-c2oc3ccc(C(=O)O)cc3c(=O)c2O)cc1
- inhibition in vivo at 80 mg/kg (Rattus norvegicus [1]): 24%

Structure (SMILES): O=C(O)c1ccc2oc(-c3ccccc3Br)c(O)c(=O)c2c1
- inhibition in vivo at 80 mg/kg (Rattus norvegicus [1]): 22%

Structure (SMILES): CCCCCCOc1ccc(-c2oc3ccc(C(=O)O)cc3c(=O)c2OC)cc1
- inhibition in vivo at 76 mg/kg (Rattus norvegicus [3]): -12%

Structure (SMILES): CCCCCCc1ccc(-c2cc(=O)c3cc(C(=O)O)ccc3o2)cc1
- inhibition in vivo at 80 mg/kg (Rattus norvegicus [1]): 2%

Structure (SMILES): Cc1ccc(-c2oc3ccc(C(=O)O)cc3c(=O)c2OC(C)C)cc1
- inhibition in vivo at 80 mg/kg (Rattus norvegicus [1]): 8%

Structure (SMILES): O=C(O)c1ccc2oc(-c3ccc(Cl)cc3)c(O)c(=O)c2c1
- inhibition in vivo at 80 mg/kg (Rattus norvegicus [1]): -19%

Structure (SMILES): COc1ccc(-c2oc3ccc(C(=O)O)cc3c(=O)c2O)cc1
- inhibition in vivo at 80 mg/kg (Rattus norvegicus [1]): 24%

Structure (SMILES): O=C(O)c1ccc(-c2oc3ccc(C(=O)O)cc3c(=O)c2O)cc1
- inhibition in vivo at 80 mg/kg (Rattus norvegicus [1]): 23%

Structure (SMILES): COc1ccc(-c2oc3ccc(C(=O)O)cc3c(=O)c2OC(C)C)cc1
- inhibition in vivo at 80 mg/kg (Rattus norvegicus [1]): 35%
- Volume (Rattus norvegicus [4]): 5.16 mL
- mequiv of HCl (Rattus norvegicus [5]): 0.226
- mequiv of HCl (Rattus norvegicus [6]): 0.238
- Volume (Rattus norvegicus [7]): 3.68 mL
- mequiv of HCl (Rattus norvegicus [8]): 0.101
- Inhibition (Rattus norvegicus [9]): 34% and 59%
- Inhibition (Rattus norvegicus [10]): 4% and 9%
- Volume (Rattus norvegicus [11]): 5.13 mL
- mequiv of HCl (Rattus norvegicus [12]): 0.161
- Volume (Rattus norvegicus [13]): 4.8 mL

Structure (SMILES): COc1c(-c2ccc(Cl)cc2)oc2ccc(C(=O)O)cc2c1=O
- inhibition in vivo at 80 mg/kg (Rattus norvegicus [1]): 34%

Structure (SMILES): COc1ccc(-c2cc(=O)c3cc(C(=O)O)ccc3o2)cc1
- inhibition in vivo at 80 mg/kg (Rattus norvegicus [1]): 13%

Structure (SMILES): Cc1ccc(-c2oc3ccc(C(=O)O)cc3c(=O)c2O)cc1
- inhibition in vivo at 80 mg/kg (Rattus norvegicus [1]): -6%

Structure (SMILES): CCOc1ccc(-c2oc3ccc(C(=O)O)cc3c(=O)c2OC(C)C)cc1
- inhibition in vivo at 60 mg/kg (Rattus norvegicus [14]): 18%

Structure (SMILES): Cc1ccccc1-c1oc2ccc(C(=O)O)cc2c(=O)c1O
- inhibition in vivo at 80 mg/kg (Rattus norvegicus [1]): 15%

Structure (SMILES): O=C(O)c1ccc2oc(-c3ccc(F)cc3)cc(=O)c2c1
- inhibition in vivo at 80 mg/kg (Rattus norvegicus [1]): 21%

Structure (SMILES): CC(C)Oc1c(-c2ccc(C(C)C)cc2)oc2ccc(C(=O)O)cc2c1=O
- inhibition in vivo at 80 mg/kg (Rattus norvegicus [1]): 20%

Structure (SMILES): COc1c(-c2ccc(F)cc2)oc2ccc(C(=O)O)cc2c1=O
- inhibition in vivo at 70 mg/kg (Rattus norvegicus [2]): 4%

Structure (SMILES): COc1c(-c2ccc(C)cc2)oc2ccc(C(=O)O)cc2c1=O
- inhibition in vivo at 80 mg/kg (Rattus norvegicus [1]): 4%

Structure (SMILES): COc1cccc(-c2oc3ccc(C(=O)O)cc3c(=O)c2OC(C)C)c1
- inhibition in vivo at 66 mg/kg (Rattus norvegicus [15]): 12%

Structure (SMILES): CC(C)c1ccc(-c2cc(=O)c3cc(C(=O)O)ccc3o2)cc1
- inhibition in vivo at 80 mg/kg (Rattus norvegicus [1]): 19%

Structure (SMILES): CCCCCCOc1ccc(-c2oc3ccc(C(=O)O)cc3c(=O)c2O)cc1
- inhibition in vivo at 80 mg/kg (Rattus norvegicus [1]): -11%

Structure (SMILES): COc1cc(-c2oc3ccc(C(=O)O)cc3c(=O)c2O)cc(OC)c1OC
- inhibition in vivo at 80 mg/kg (Rattus norvegicus [1]): 24%

Structure (SMILES): COc1c(-c2ccc(C(C)C)cc2)oc2ccc(C(=O)O)cc2c1=O
- inhibition in vivo at 80 mg/kg (Rattus norvegicus [1]): 18%

Structure (SMILES): C/N=C(\S)NCCCCc1c[nH]cn1 [BURIMAMIDE]
- inhibition in vivo at 90 mg/kg (Rattus norvegicus [16]): 49%

Structure (SMILES): CNC(=S)NCCSCc1[nH]cnc1C [METIAMIDE]
- inhibition in vivo at 75 mg/kg (Rattus norvegicus [17]): 46%
- mequiv of HCl (Rattus norvegicus [18]): 0.148
- inhibition in vivo at 150 mg/kg (Rattus norvegicus [19]): 76%
- Volume (Rattus norvegicus [20]): 2.99 mL
- mequiv of HCl (Rattus norvegicus [12]): 0.064
- Volume (Rattus norvegicus [13]): 1.7 mL
